Published values pooled from the literature.
Each line is one published result; the experiments were not run side by side.
Target: Beta-adrenergic receptor kinase 1 (GRK2, Homo sapiens, UniProt P25098)
One construct used (P25098 1-689): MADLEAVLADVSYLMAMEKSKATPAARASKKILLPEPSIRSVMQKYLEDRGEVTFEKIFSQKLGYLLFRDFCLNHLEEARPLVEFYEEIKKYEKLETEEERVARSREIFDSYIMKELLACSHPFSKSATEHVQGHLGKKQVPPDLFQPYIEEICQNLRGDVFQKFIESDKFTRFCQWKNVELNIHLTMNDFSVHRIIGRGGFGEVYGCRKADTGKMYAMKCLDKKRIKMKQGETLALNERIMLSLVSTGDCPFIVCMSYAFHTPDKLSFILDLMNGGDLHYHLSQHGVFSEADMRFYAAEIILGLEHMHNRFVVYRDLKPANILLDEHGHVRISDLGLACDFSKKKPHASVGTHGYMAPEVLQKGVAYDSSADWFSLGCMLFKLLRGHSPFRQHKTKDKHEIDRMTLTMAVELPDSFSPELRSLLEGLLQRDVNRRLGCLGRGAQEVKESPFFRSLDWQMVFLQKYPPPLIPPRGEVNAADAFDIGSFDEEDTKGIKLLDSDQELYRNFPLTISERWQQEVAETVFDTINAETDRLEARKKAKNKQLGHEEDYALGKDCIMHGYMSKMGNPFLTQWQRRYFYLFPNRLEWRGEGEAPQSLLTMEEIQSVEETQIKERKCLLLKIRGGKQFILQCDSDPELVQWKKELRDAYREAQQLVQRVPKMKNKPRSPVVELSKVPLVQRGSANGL

CC(C)(C)c1nc(-c2cccc(NS(=O)(=O)c3c(F)cccc3F)c2F)c(-c2ccnc(N)n2)s1 — remaining activity (enzyme activity, inhibitor, radiometric; 1 µM): 95%
COc1cc2ncnc(Nc3ccc(Oc4ccccc4)c(C)c3C)c2cc1OC — inhibition (enzyme activity, inhibitor; 1 µM): -2%
CN(C(=O)c1ccccc1)c1cc(N(C)c2ccc3c(c2)CCc2ccc(C(=O)NCCN4CCOCC4)cc2C3=O)ccc1F — remaining binding (cell-free assay, competition with immobilised ligand; 1 µM): 100%
N[C@H]1CCN(c2nccc(-c3cnn4ncccc34)n2)C1 — remaining binding (binding, competition with immobilised ligand; 1 µM): 80%
C[C@H](NC(=O)c1cnc2n1[C@](C)(Cc1ccc(C#N)cc1)C(=O)N2c1cc(Cl)c(F)c(Cl)c1)C(=O)NC1(c2ccccn2)CC1 — remaining binding (cell-free assay, competition with immobilised ligand; 1 µM): 100%
COc1cc(Cl)c(C(=O)N[C@@H](CN[C@H]2CC[C@@H](N)CC2)Cc2ccc(C#N)cc2)cc1-c1ccc(CN[C@H](C)c2ccc(C)cc2)o1 — remaining activity (enzyme activity, inhibitor; 1 µM): 105%
O=C(NCc1ncc(C(F)(F)F)cc1Cl)c1ccc2c(c1)C1(CCS(=O)(=O)CC1)[C@H](C1CC1)N2S(=O)(=O)c1ccc(F)cc1 — remaining binding (cell-free assay, competition with immobilised ligand; 1 µM): 56%
O=C(Nc1cnn(-c2csc(C(=O)NC3COC3)c2)c1)Nc1ccccc1Cl — remaining activity (enzyme activity, inhibitor; 5 µM): 96.1%
N#CCCc1ccc2c(c1)-c1[nH]c3ccc([N+](=O)[O-])cc3c1CC(=O)N2 — remaining signal (cell-free assay; 0.5 µM): 96.4%
Cc1cc(NC(=O)c2cccc3cc(-c4cccc5[nH]nc(N)c45)ccc23)ccc1F — activity vs control (enzyme activity, inhibitor; 0.1 µM): 73%
CCCCNc1ncc2c(-c3ccc(F)cc3)nn(C[C@H]3CC[C@H](N)CC3)c2n1 — inhibition (target engagement in cells, inhibitor, chemoproteomics; 20 mM): -6.2%
Cc1sc(C(=O)NC2COC2)cc1-n1cc(NC(=O)Nc2c(F)cccc2Cl)cn1 — remaining activity (enzyme activity, inhibitor; 10 µM): 106%
Cc1noc([C@H]2C[C@@H](c3ccc(C(F)(F)F)cc3)CN(C(=O)N3CCS(=O)(=O)C3)C2)n1 — remaining binding (cell-free assay, competition with immobilised ligand; 1 µM): 83%
COc1cccc2c(NCc3ccccc3)nc(-n3c(N)nc4ccccc43)nc12 — inhibition (target engagement in cells, inhibitor, chemoproteomics; 20 mM): -14.5%
O=C(NC[C@@H]1[C@H]2CN(C(=O)OCc3cc(C(F)(F)F)cc(C(F)(F)F)c3)C[C@@H]12)c1ccc2[nH]nnc2c1 — remaining binding (cell-free assay, competition with immobilised ligand; 1 µM): 71%
O=C1Nc2ccc(Cl)cc2C1=Cc1cc(Cl)c(O)c(Cl)c1 — remaining signal (cell-free assay; 0.5 µM): 93.4%
